Compound activity from PubChem.
CSN inh = inhibitors of CSN-mediated cullin deneddylation, primary screen, biochemical, fluorescence polarization, uHTS. COP9 signalosome complex subunit 5 (Homo sapiens), Q92905. Purified CSN, SCF-Nedd8-OG deneddylation. inhibition, % at 12.5 µM. 360,000 compounds, 0.38% hits. AID 651999, 2013;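 active means pattern-corrected inhibition above about 35%, with an unprinted fluorescence ratio check between 0.5 and 1.5, limit read from the data, passing the limit was not always enough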;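 further: 0% = enzyme with substrate and 100% = substrate without enzyme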
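Detection – fluorescence polarization · System – HEK293T-derived human Csn5 enzyme · Controls – substrate-only high control, full reaction low control · Timing – 90 min, room temperature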
CRFBP-R2 agonist = agonists of CRF-BP/CRF-R2 complex, primary screen, cell-based, HEK293, calcium dye fluorescence, uHTS | CRF-binding protein / CRF receptor 2 complex (human) | calcium dye fluorescence (FLIPR); percent of saturating CRF peptide response | activation, % at 13.2 µM | 350,000 compounds, 0.46% hits | AID 588473, 2011;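 active means activation of at least 50%, plus an integration ratio under a set limit after plate pattern correction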;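 further: plate controls were neutral control wells without compound for no effect and CRF at EC100 for full effect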
Rpn11 inh = Rpn11 (PSMD14) deubiquitinase inhibitors, primary screen, biochemical, fluorescence polarization, uHTS | AID 588493, 2011 | 360,000 compounds, 0.59% hits | calls only at 20 µM | 26S proteasome non-ATPase regulatory subunit 14 (Homo sapiens), O00487 | human 26S proteasome, Ub4-pepOG fluorescence polarization; 20S core pre-blocked with epoxomicin;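 active means inhibition at 20 µM, scaled to each plate's controls, above about 33%, limit read from the data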
CRFR2-BP antag = antagonists of CRF-BP/CRF-R2 complex, primary screen, cell-based, HEK293, calcium dye fluorescence, uHTS | CRF-induced calcium fluorescence | inhibition, % at 11.8 µM | 350,000 compounds, 0.59% hits | AID 588475, 2011;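 active means inhibition of the ligand-induced calcium signal above about 50% at the single tested concentration, limit read from the data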
HNF4A DNA FP = change in binding of human HNF4A to DNA, primary screen, biochemical, fluorescence polarization, FITC-DNA | Hepatocyte nuclear factor 4-alpha (Homo sapiens), P41235 | 1 h | activity change, % at 10 µM | 360,000 compounds, 0.3% hits | AID 1224865, 2016; in the data active means activity change above about 30%, passing the limit was not always enough
Target sequence (P41235 whole entry, looked up): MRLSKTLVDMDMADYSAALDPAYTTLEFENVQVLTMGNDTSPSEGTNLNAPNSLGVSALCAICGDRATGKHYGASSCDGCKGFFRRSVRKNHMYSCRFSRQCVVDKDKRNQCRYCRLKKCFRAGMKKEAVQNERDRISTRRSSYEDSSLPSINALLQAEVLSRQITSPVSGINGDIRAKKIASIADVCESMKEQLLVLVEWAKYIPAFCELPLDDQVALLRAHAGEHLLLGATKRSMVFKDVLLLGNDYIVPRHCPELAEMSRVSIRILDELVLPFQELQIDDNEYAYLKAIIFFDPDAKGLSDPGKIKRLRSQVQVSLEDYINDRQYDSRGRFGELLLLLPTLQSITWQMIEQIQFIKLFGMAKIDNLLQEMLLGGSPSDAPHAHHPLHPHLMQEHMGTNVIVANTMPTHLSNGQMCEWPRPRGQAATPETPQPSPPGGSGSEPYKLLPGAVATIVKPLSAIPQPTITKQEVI
TPT1 inh = Candida albicans TPT1 enzyme inhibitors, primary screen, biochemical, fluorescence polarization; tRNA 2'-phosphotransferase TPT1 (Candida albicans SC5314); recombinant caTPT1, FP RNA substrate dephosphorylation; inhibition, % at 5 µM; 300,000 compounds, 0.81% hits; AID 1962, 2009;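 active means inhibition above the mean of all tested compounds plus 3 SD, set per screening campaign, cut at about 24% in these data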;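 further: plate controls were DMSO alone for no effect and ferristatin control at 100 nM for full effect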
TPT1 inh confirm = Candida albicans TPT1 inhibitors, confirmation, biochemical, fluorescence polarization, triplicate. shares compounds with TPT1 inh. recombinant caTPT1, RNase T1 coupled. inhibition, % at 5 µM. 2,400 compounds, 74% hits;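 active means inhibition above the primary screen limit, the mean inhibition of all tested compounds plus 3 SD, cut at about 25% in these data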
RNase T1 counter = RNase T1 inhibitors, counter-screen for TPT1 inhibitor project, biochemical, fluorescence polarization; shares compounds with TPT1 inh; RNase T1 cleavage, 1536-well; inhibition, % at 5 µM; 2,400 compounds, 83% hits; AID 2153, 2009;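 active means inhibition above the solvent-only control well mean plus 3 SD, limit set per screening run, cut at about 23% in these data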;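 further: plate controls were DMSO wells with enzyme for no effect and wells without RNase T1 for full effect; inhibitors block cleavage so intact labeled substrate keeps polarization high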
Target sequence (P00651 whole entry, looked up): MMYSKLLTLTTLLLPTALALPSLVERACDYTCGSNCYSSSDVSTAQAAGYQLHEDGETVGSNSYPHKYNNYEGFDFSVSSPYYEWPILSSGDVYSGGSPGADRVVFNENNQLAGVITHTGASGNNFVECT
* marks the source's active call; other numbers are inactive results; i = inactive; x = not tested or not shown; + = active, no number. In the library only some 2.3% were active in any assay of this set; here they are far more common.

SMILES	CSN inh	CRFBP-R2 agonist	Rpn11 inh	CRFR2-BP antag	HNF4A DNA FP	TPT1 inh	TPT1 inh confirm	RNase T1 counter
O=C1NC(=S)N(c2ccc(Cl)cc2)C(=O)/C1=C/N1CCN(C(=O)c2ccco2)CC1	43*	7	x	-2	16	39*	29*	41*
O=c1c2ccccc2nc(/C=C/c2ccccc2O)n1-c1ccccc1O	26	x	x	x	11	25*	37*	48*
O=C1NC(=O)C(=Cc2ccc3c(c2)OCO3)C(=O)N1	x	x	x	x	x	2	x	x
Cc1ccc(N2C(=O)NC(=O)/C(=C\C=C\c3ccco3)C2=O)cc1	34	2	i	-75	9	43*	34*	54*
COc1cc(N2CCOCC2)ccc1/C=C1\C(=O)NC(=O)N(Cc2ccc3c(c2)OCO3)C1=O	18	5	i	-17	-53	27*	46*	65*
COc1ccc(S(=O)(=O)NC(CC(=O)N2CCC3(CC2)OCCO3)C(C)C)cc1 (centres undefined)	-2	1	i	-3	4	-1	x	x
CC(=NCCN(C)C)c1c(O)n(Cc2ccccc2)c(=O)[nH]c1=O	6	0	i	-17	5	-2	x	x
O=C1/C(=C\c2cc3c(cc2Cl)OCO3)N2CCC1CC2	-4	1	i	-8	1	0	x	x
CCCCCCn1c(O)c(C=Nc2ccccc2N2CCOCC2)c(=O)[nH]c1=S	3	10	i	-32	74*	1	x	x
C=C1C(=O)OC2CC(C)C3C=CC(=O)C3(C)C(O)C12 (centres undefined)	7	-2	i	6	0	x	x	x
Nc1c([N+](=O)[O-])cc(F)c(N2CCNCC2)c1Br	-2	1	i	9	1	27*	9	10
CCn1c(O)c(C=NCc2ccccc2)c(=O)[nH]c1=S	0	-2	i	-59	-1	7	x	x
CCOc1cc2c(cc1OCC)-n1cccc1C(c1ccc(OC)c(OC)c1)NC2 (centres undefined)	0	-1	i	2	4	2	x	x
O=c1[nH]c(=O)n(-c2ccc(Cl)cc2)c(O)c1C=Nc1ccc(S(=O)(=O)Nc2nccs2)cc1	12	3	i	5	4	31*	37*	52*
CCN1CCN(C(=O)COc2ccc(S(=O)(=O)NC(C)C)cc2)CC1	-6	2	i	4	-2	1	x	x
Oc1c(Br)c(Br)c(Br)c(Br)c1Br	9	-2	i	58*	4	x	x	x
CC(=NCCCn1ccnc1)c1c(O)n(-c2ccccc2)c(=O)[nH]c1=O	7	1	i	-3	-5	-1	x	x
Cc1cc(/C=C2\C(=O)NC(=O)N(Cc3ccco3)C2=O)c(C)n1-c1ccc(C(=O)O)cc1	11	0	i	4	-11	25*	8	10
O=c1[nH]c(O)c(/C=C2/C=CC(c3cc(Cl)ccc3Cl)=N2)c(=O)[nH]1	18	103*	i	-102	8	93*	108*	103*
Cc1ccc(C)c(Cn2c(C(=O)O)c(C=O)c3ccccc32)c1	116	17	x	-14	164	124*	143*	137*
COc1ccc(C2SCC(=O)Nc3c2c(C)nn3C2CCOC(C)(C)C2)cc1OC (centres undefined)	-1	-3	i	-3	1	27*	18	25*
CCC1CN2CCc3cc(OC)c(OC)cc3C2CC1CC1NCCc2c1[nH]c1ccc(O)cc21 (centres undefined)	-8	5	i	51*	3	x	x	x
CN1C(=O)/C(=C\c2ccc(N3CCCCCC3)cc2)C(=O)NC1=S	12	-3	i	-8	10	7	x	x
Cc1nn(Cc2ccccc2)c(Cl)c1C(=O)NC1CCCc2ccccc21 (centres undefined)	6	2	i	90*	3	0	x	x
Cc1ccc(N2C(=O)/C(=C/c3ccc(CN(CCC#N)S(C)(=O)=O)o3)C(=O)NC2=S)cc1C	x	x	x	x	x	46*	48*	57*
SMILES	CSN inh	CRFBP-R2 agonist	Rpn11 inh	CRFR2-BP antag	HNF4A DNA FP	TPT1 inh	TPT1 inh confirm	RNase T1 counter
Cc1cc(/C=C2\C(=O)NC(=O)N(Cc3ccco3)C2=O)c(C)n1-c1ccc(O)cc1	49	1	i	-2	-12	20	x	x
Cn1cc(C(=O)OCC(=O)NC2(C#N)CCCCC2)c2ccccc21	-6	1	i	25	-1	x	x	x
CNc1cc(Cl)c2nonc2c1[N+](=O)[O-]	0	1	i	75*	2	x	x	x
c1ccc(Nc2ccc(Nc3ccccc3)cc2)cc1	-2	5	i	-6	2	x	x	x
CC1C(C)N1CC(O)Cn1ccnc1[N+](=O)[O-] (centres undefined)	2	-2	i	11	0	-4	x	x
CN(C)c1ccc(/C=C/[N+](=O)[O-])cc1	-1	101*	i	-118	1	51*	73*	90*
O=C1C2C3CCC(O3)C2C(=O)N1CCO (centres undefined)	2	0	i	12	-1	0	x	x
CN1/C(=C\C=C2C(=O)NC(=O)NC2=O)C(C)(C)c2ccccc21	155	378*	x	-383	220	+	184*	168*
O=C1C2CCCN2C(c2cccnc2)N1c1ccc(Cl)cc1 (centres undefined)	2	1	i	-14	3	-2	x	x
CN(C)C(=O)Oc1ccc(OC(=O)c2ccccc2)cc1	3	0	i	3	2	2	x	x
Cc1cc2ccccc2c(=O)n1CC(=O)NCC(=O)N1CCC2(CC1)OCCO2	1	2	i	-7	1	2	x	x
O=C1Nc2cc(C(=O)N3CCC4(CC3)OCCO4)ccc2NC1CSCc1cccc(F)c1 (centres undefined)	x	x	x	x	x	61*	96*	101*
CC(C)c1ccc(C(c2c(O)c3ccccc3oc2=O)c2c(O)c3ccccc3oc2=O)cc1	2	-3	i	64*	-3	x	x	x
CCc1ccc(N2C(=O)NC(=O)/C(=C/c3ccsc3)C2=O)cc1	x	x	x	x	x	28*	17	24*
